Assay results taken from ChEMBL document CHEMBL3272204, “Products from furans. 1. Sunthesis and anticoccidial and antimicrobial activity of 5-amino-5,6-dihydro-6-methoxy-2-methyl-2-(4'-biphenylyl)-2H-pyran-3(4H)-ones and related compounds” (1976).
Converted amounts (≈) assume the structure as drawn. The source made the active and inactive calls. The rule behind the calls is not given here.

Legend:
[1] = (§1) Antibacterial activity against Salmonella pullorum assessed as growth inhibition after 24 hrs; format: functional, Salmonella enterica subsp. enterica serovar Pullorum; conditions: Salmonella enterica, 24 h; read-out: MIC
Procedure, shortened: (§2)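 Twofold serial dilutions in nutrient broth. The minimum concentration inhibiting visible growth was read after 24 hr incubation at 37°.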

Staphylococcus [2] = assay: Antibacterial activity against penicillin-sensitive Staphylococcus pyogenes assessed as growth inhibition after 24 hrs; format: functional
Procedure, shortened: (§3)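 Halving (twofold) serial dilutions of compound in nutrient broth, in vitro. Incubated 24 hr at 37°. Value reported is the lowest concentration that inhibited growth.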

Pseudomonas aeruginosa = assay: Antibacterial activity against Pseudomonas aeruginosa assessed as growth inhibition after 24 hrs; format: functional; procedure, shortened: as §2
Escherichia coli = assay: Antibacterial activity against Escherichia coli 198 assessed as growth inhibition after 24 hrs; format: functional; procedure, shortened: as §2
Nannizzia gypsea = assay: Antifungal activity against Microsporum gypseum assessed as growth inhibition after 10 days at 28 degC; format: functional
Procedure, shortened: (§4)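 Twofold serial dilutions in Sabouraud broth. The minimum inhibitory concentration was read after 10 days at 28°.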

Candida albicans = assay: Antifungal activity against Candida albicans assessed as growth inhibition after 5 days at 37 degC; format: functional
Procedure, shortened: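 Twofold serial dilutions in Sabouraud broth. The minimum inhibitory concentration was read after 5 days at 37°.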

Klebsiella pneumoniae = assay: Antibacterial activity against Klebsiella pneumoniae assessed as growth inhibition after 24 hrs; format: functional; procedure, shortened: as §2
Klebsiella aerogenes = assay: Antibacterial activity against Aerobacter aerogenes assessed as growth inhibition after 24 hrs; format: functional; procedure, shortened: as §2
Staphylococcus [3] = assay: Antibacterial activity against penicillin-resistant Staphylococcus pyogenes assessed as growth inhibition after 24 hrs; format: functional; procedure, shortened: as §3
Serratia marcescens = assay: Antibacterial activity against Serratia marcescens assessed as growth inhibition after 24 hrs; format: functional; procedure, shortened: as §2
Enterococcus faecalis = assay: Antibacterial activity against Streptococcus faecalis assessed as growth inhibition after 24 hrs; format: functional; procedure, shortened: as §2
Proteus vulgaris = assay: Antibacterial activity against Proteus vulgaris assessed as growth inhibition after 24 hrs; format: functional; procedure, shortened: as §2
[4] = test system: Salmonella enterica subsp. enterica serovar Pullorum; assay: as §1; format: functional; procedure, shortened: as §2
Eimeria tenella [5] = assay: Anticoccidal activity against Eimeria tenella assessed as improved weight gain and mortality in chicken relative to noninfected control; format: functional, organism-based
Procedure, shortened: (§5)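 Chickens with experimental coccidiosis received compound orally in the diet at 0.05%, starting 1 day before infection. Efficacy was judged 6 days later from survival and weight gain.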

[6] = Antifungal activity against Trichophyton granulosum assessed as growth inhibition after 10 days at 28 degC; format: functional; conditions: Trichophyton mentagrophytes var. granulosum; procedure, shortened: as §4
Eimeria acervulina [7] = assay: Anticoccidal activity against Eimeria acervulina assessed as improved weight gain in chicken; format: functional, organism-based; procedure, shortened: as §5
Eimeria acervulina [8] = assay: Anticoccidal activity against Eimeria acervulina assessed as improved weight gain and mortality in chicken relative to noninfected control; format: functional, organism-based; procedure, shortened: as §5
Eimeria tenella [9] = assay: Anticoccidal activity against Eimeria tenella assessed as improved weight gain in chicken at 0.05%, po; format: functional, organism-based; procedure, shortened: as §5
[10] = Staphylococcus, 24 h, read-out: MIC
[11] = Pseudomonas aeruginosa, 24 h, read-out: MIC
[12] = Escherichia coli, 198, 24 h, read-out: MIC
[13] = Nannizzia gypsea, 240 h, read-out: MIC
[14] = Candida albicans, 120 h, read-out: MIC
[15] = Klebsiella pneumoniae, 24 h, read-out: MIC
[16] = Klebsiella aerogenes, 24 h, read-out: MIC
[17] = Serratia marcescens, 24 h, read-out: MIC
[18] = Enterococcus faecalis, 24 h, read-out: MIC
[19] = Proteus vulgaris, 24 h, read-out: MIC

Row | Structure (SMILES) | MIC [1] [µg/mL] | MIC (Staphylococcus [2]; [10]) [µg/mL] | MIC (Pseudomonas aeruginosa; [11]) [µg/mL] | MIC (Escherichia coli; [12]) [µg/mL] | MIC (Nannizzia gypsea; [13]) [µg/mL] | MIC (Klebsiella pneumoniae; [15]) [µg/mL] | MIC (Klebsiella aerogenes; [16]) [µg/mL] | MIC (Staphylococcus [3]; [10]) [µg/mL] | MIC (Serratia marcescens; [17]) [µg/mL] | MIC (Enterococcus faecalis; [18]) [µg/mL] | MIC (Proteus vulgaris; [19]) [µg/mL] | MIC [4] | MIC (Staphylococcus [2]) | Activity (Eimeria tenella [5]) | MIC [6] | MIC (Pseudomonas aeruginosa) | MIC (Escherichia coli) | MIC (Klebsiella pneumoniae) | MIC (Klebsiella aerogenes) | MIC (Staphylococcus [3]) | further results
1 | COC1OC(C)(c2ccc(-c3ccccc3)cc2)C(=O)CC1N(C)C (stereo in doubt; 2a) | 3.2 (≈ 9.43 µM) | 3.2 (≈ 9.43 µM) | 3.2 (≈ 9.43 µM) | 3.2 (≈ 9.43 µM) | 4 (≈ 11.8 µM) | 3.2 (≈ 9.43 µM) | 3.2 (≈ 9.43 µM) | 3.2 (≈ 9.43 µM) | 3.2 (≈ 9.43 µM) | 3.2 (≈ 9.43 µM) | 3.2 (≈ 9.43 µM) |  |  |  |  |  |  |  |  |  | MIC (Candida albicans; [14]): 16 µg/mL (≈ 47.1 µM)
2 | CNC(=O)OC1C=CC(=O)C(C)(c2ccc(-c3ccccc3)cc2)O1 (stereo not given) |  |  |  |  | 1.6 (≈ 4.74 µM) |  |  |  |  |  |  | inactive | inactive | Active | 1.6 µg/mL (≈ 4.74 µM) | inactive | inactive | inactive | inactive | inactive | Activity (Eimeria acervulina [7]): inactive; MIC (Candida albicans; [14]): 250 µg/mL (≈ 741 µM); MIC (Serratia marcescens): inactive; MIC (Enterococcus faecalis): inactive; MIC (Proteus vulgaris): inactive
3 | COC1OC(C)(c2ccc(-c3ccccc3)cc2)C(=O)CC1N(C)C (single isomer, unassigned; isomer 1) |  |  |  |  |  |  |  |  |  |  |  |  |  | Active | 8 µg/mL (≈ 23.6 µM) |  |  |  |  |  | Activity (Eimeria acervulina [8]): Active
4 | COC1OC(C)(c2ccc(-c3ccccc3)cc2)C(O)CC1N(C)C (stereo in doubt; 3a) |  |  |  |  |  |  |  |  |  |  |  | inactive | inactive | Active | inactive | inactive | inactive | inactive | inactive | inactive | Activity (Eimeria acervulina [8]): Active; MIC (Nannizzia gypsea): inactive; MIC (Candida albicans): inactive; MIC (Serratia marcescens): inactive; MIC (Enterococcus faecalis): inactive; MIC (Proteus vulgaris): inactive
5 | COC1OC(C)(c2ccc(-c3ccccc3)cc2)C(O)CC1N1CCOCC1 (stereo not given) |  |  |  |  |  |  |  |  |  |  |  | inactive | inactive |  | inactive | inactive | inactive | inactive | inactive | inactive | MIC (Nannizzia gypsea): inactive; MIC (Candida albicans): inactive; MIC (Serratia marcescens): inactive; MIC (Enterococcus faecalis): inactive; Activity (Eimeria tenella [9]): inactive; MIC (Proteus vulgaris): inactive
6 | COC1C=CC(=O)C(C)(c2ccc(-c3ccccc3)cc2)O1 (stereo in doubt; 1a) | 6.2 (≈ 21.1 µM) | 6.2 (≈ 21.1 µM) | 6.2 (≈ 21.1 µM) | 6.2 (≈ 21.1 µM) | 2 (≈ 6.79 µM) | 6.2 (≈ 21.1 µM) | 6.2 (≈ 21.1 µM) | 6.2 (≈ 21.1 µM) | 6.2 (≈ 21.1 µM) | 6.2 (≈ 21.1 µM) | 6.2 (≈ 21.1 µM) |  |  |  |  |  |  |  |  |  | MIC (Candida albicans; [14]): 32 µg/mL (≈ 109 µM)
7 | COC1OC(C)(c2ccc(-c3ccccc3)cc2)C(O)CC1N1CCN(C)CC1 (stereo not given) |  |  |  |  |  |  |  |  |  |  |  | inactive | inactive | Active | inactive | inactive | inactive | inactive | inactive | inactive | Activity (Eimeria acervulina [7]): inactive; MIC (Nannizzia gypsea): inactive; MIC (Candida albicans): inactive; MIC (Serratia marcescens): inactive; MIC (Enterococcus faecalis): inactive; MIC (Proteus vulgaris): inactive
8 | COC1OC(C)(c2ccc(-c3ccccc3)cc2)C(=O)CC1N1CCOCC1 (stereo not given) | 3.2 (≈ 8.39 µM) | 3.2 (≈ 8.39 µM) | 3.2 (≈ 8.39 µM) | 3.2 (≈ 8.39 µM) | 3.2 (≈ 8.39 µM) | 3.2 (≈ 8.39 µM) | 3.2 (≈ 8.39 µM) | 3.2 (≈ 8.39 µM) | 3.2 (≈ 8.39 µM) | 3.2 (≈ 8.39 µM) | 3.2 (≈ 8.39 µM) |  |  | Active | 16 µg/mL (≈ 41.9 µM) |  |  |  |  |  | Activity (Eimeria acervulina [7]): inactive; MIC (Candida albicans): inactive
9 | COC1OC(C)(c2ccc(-c3ccccc3)cc2)C(=O)CC1N1CCN(C)CC1 (stereo not given) | 6.2 (≈ 15.7 µM) | 6.2 (≈ 15.7 µM) | 6.2 (≈ 15.7 µM) | 6.2 (≈ 15.7 µM) | 3.2 (≈ 8.11 µM) | 6.2 (≈ 15.7 µM) | 6.2 (≈ 15.7 µM) | 6.2 (≈ 15.7 µM) | 6.2 (≈ 15.7 µM) | 6.2 (≈ 15.7 µM) | 6.2 (≈ 15.7 µM) |  |  |  | 1.6 µg/mL (≈ 4.06 µM) |  |  |  |  |  | Activity (Eimeria acervulina [8]): Active; Activity (Eimeria tenella [9]): inactive
